Converted amounts (≈) assume the structure as drawn.
Legend:
U-87 MG [1] = assay: Cytotoxicity against human U87 cells assessed as cell viability at 1.5 uM after 72 hrs by MTT assay relative to control; type: functional, U-87MG ATCC; conditions: read-out: Activity
Method in brief: (§1)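 Cells grown in DMEM with 10% heat-inactivated FCS and penicillin/streptomycin at 37 °C, 5% CO2, and used in log phase. Seeded in 96-well plates and exposed to compounds at 5 μM and 1.5 μM for 72 h. MTT added, formazan dissolved in DMSO, OD read at 570 nm, and survival rate calculated. Average of at least three independent experiments.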

HeLa [2] = assay: Cytotoxicity against human HeLa cells assessed as cell viability at 1.5 uM after 72 hrs by MTT assay relative to control; type: functional; conditions: read-out: Activity; method in brief: as §1
U-87 MG [3] = assay: Cytotoxicity against human U87 cells assessed as cell viability at 5 uM after 72 hrs by MTT assay relative to control; type: functional, U-87MG ATCC; conditions: read-out: Activity; method in brief: as §1
HeLa [4] = assay: Cytotoxicity against human HeLa cells assessed as cell viability at 5 uM after 72 hrs by MTT assay relative to control; type: functional; conditions: read-out: Activity; method in brief: as §1
[5] = Cytotoxicity against human KBV cells assessed as cell viability at 1.5 uM after 72 hrs by MTT assay relative to control; type: functional; conditions: read-out: Activity; method in brief: as §1
MKN-45 [6] = assay: Cytotoxicity against human MKN45 cells assessed as cell viability at 1.5 uM after 72 hrs by MTT assay relative to control; type: functional; conditions: MKN-45, 72 h, read-out: Activity; method in brief: as §1
[7] = Cytotoxicity against human KBV cells assessed as cell viability at 5 uM after 72 hrs by MTT assay relative to control; type: functional; conditions: read-out: Activity; method in brief: as §1
MKN-45 [8] = assay: Cytotoxicity against human MKN45 cells assessed as cell viability at 5 uM after 72 hrs by MTT assay relative to control; type: functional; conditions: MKN-45, 72 h, read-out: Activity; method in brief: as §1
Staphylococcus aureus = assay: Antibacterial activity against Staphylococcus aureus; type: functional
[9] = Cytotoxicity against HEK293 cells assessed as reduction in cell viability after 72 hrs by MTT assay; type: cell-based; conditions: human

| SMILES | viability at 1.5 µM (U-87 MG [1]) [%] | viability at 1.5 µM (HeLa [2]) [%] | viability at 5 µM (U-87 MG [3]) [%] | viability at 5 µM (HeLa [4]) [%] | viability at 1.5 µM [5] [%] | viability at 1.5 µM (MKN-45 [6]) [%] | viability at 5 µM [7] [%] | viability at 5 µM (MKN-45 [8]) [%] | MIC (Staphylococcus aureus) [µg/mL] | CC50 at 72 h [9] [µg/mL] |
| --- | --- | --- | --- | --- | --- | --- | --- | --- | --- | --- |
| CC(=O)O[C@H]1C[C@@]2(C)[C@@H](C[C@@H](O)[C@H]3[C@@]4(C)CC[C@@H](OC(=O)CCC(=O)n5cccn5)[C@@H](C)[C@@H]4CC[C@@]32C)/C1=C(\CCC=C(C)C)C(=O)OCc1ccccc1 | 87 | 75 | 83 | 71 | 77 | 88 | 80 | 83 |  |  |
| CC(=O)O[C@H]1C[C@@]2(C)[C@@H](C[C@@H](O)[C@H]3[C@@]4(C)CC[C@@H](OC(=O)c5ccccc5C(=O)n5cccn5)[C@@H](C)[C@@H]4CC[C@@]32C)/C1=C(\CCC=C(C)C)C(=O)OCc1ccccc1 | 90 | 90 | 87 | 82 | 85 | 101 | 79 | 96 |  |  |
| CC(=O)O[C@H]1C[C@@]2(C)[C@@H](C[C@@H](O)[C@H]3[C@@]4(C)CC[C@@H](OC(=O)CCC(=O)N5CCOCC5)[C@@H](C)[C@@H]4CC[C@@]32C)/C1=C(\CCC=C(C)C)C(=O)OCc1ccccc1 | 91 | 76 | 93 | 64 | 78 | 82 | 66 | 78 |  |  |
| CC(=O)O[C@H]1C[C@@]2(C)[C@@H](C[C@@H](O)[C@H]3[C@@]4(C)CC[C@@H](OC(=O)c5nccnc5C(=O)O)[C@@H](C)[C@@H]4CC[C@@]32C)/C1=C(\CCC=C(C)C)C(=O)OCc1ccccc1 | 88 | 76 | 90 | 69 | 86 | 95 | 108 | 87 |  |  |
| CC(=O)O[C@H]1C[C@@]2(C)[C@@H](C[C@@H](O)[C@H]3[C@@]4(C)CC[C@@H](OC(=O)c5ccccc5C(=O)N5CCOCC5)[C@@H](C)[C@@H]4CC[C@@]32C)/C1=C(\CCC=C(C)C)C(=O)OCc1ccccc1 | 86 | 76 | 77 | 60 | 81 | 104 | 66 | 92 |  |  |
| CC(=O)O[C@H]1C[C@@]2(C)[C@@H](C[C@@H](O)[C@H]3[C@@]4(C)CC[C@@H](OC(=O)CCC(=O)N5CCN(C)CC5)[C@@H](C)[C@@H]4CC[C@@]32C)/C1=C(\CCC=C(C)C)C(=O)OCc1ccccc1 | 87 | 70 | 88 | 47 | 82 | 81 | 71 | 75 |  |  |
| CC(=O)O[C@H]1C[C@@]2(C)[C@@H](C[C@@H](O)[C@H]3[C@@]4(C)CC[C@@H](OC(=O)C(N)CC(C)C)[C@@H](C)[C@@H]4CC[C@@]32C)/C1=C(\CCC=C(C)C)C(=O)OCc1ccccc1 (stereo not given in full) | 106 | 99 | 111 | 22 | 96 | 95 | 83 | 92 |  |  |
| CC(=O)O[C@H]1C[C@@]2(C)[C@@H](C[C@@H](O)[C@H]3[C@@]4(C)CC[C@@H](OC(=O)[C@@H](N)CCCCN)[C@@H](C)[C@@H]4CC[C@@]32C)/C1=C(\CCC=C(C)C)C(=O)OCc1ccccc1 | 105 | 101 | 9 | 8 | 99 | 91 | 18 | 8 |  |  |
| CC(=O)O[C@H]1C[C@@]2(C)[C@@H](C[C@@H](O)[C@H]3[C@@]4(C)CC[C@@H](OC(=O)CN)[C@@H](C)[C@@H]4CC[C@@]32C)/C1=C(\CCC=C(C)C)C(=O)OCc1ccccc1 | 94 | 100 | 41 | 96 | 97 | 95 | 28 | 93 | > 32 | 10.8 (≈ 16.3 µM) |
| CC(=O)O[C@H]1C[C@@]2(C)[C@@H](C[C@@H](O)[C@H]3[C@@]4(C)CC[C@@H](OC(=O)c5ccccc5C(=O)N5CCN(C)CC5)[C@@H](C)[C@@H]4CC[C@@]32C)/C1=C(\CCC=C(C)C)C(=O)OCc1ccccc1 | 86 | 83 | 77 | 73 | 89 | 104 | 75 | 99 |  |  |
| CC(=O)O[C@H]1C[C@@]2(C)[C@@H](C[C@@H](O)[C@H]3[C@@]4(C)CC[C@@H](OC(=O)CCC(=O)O)[C@@H](C)[C@@H]4CC[C@@]32C)/C1=C(\CCC=C(C)C)C(=O)OCc1ccccc1 | 86 | 83 | 84 | 69 | 72 | 74 | 66 | 76 |  |  |
| CC(=O)O[C@H]1C[C@@]2(C)[C@@H](C[C@@H](O)[C@H]3[C@@]4(C)CC[C@@H](OC(=O)C(C)N)[C@@H](C)[C@@H]4CC[C@@]32C)/C1=C(\CCC=C(C)C)C(=O)OCc1ccccc1 (stereo not given in full) | 95 | 102 | 33 | 23 | 95 | 96 | 15 | 91 |  |  |
| CC(=O)O[C@H]1C[C@@]2(C)[C@@H](C[C@@H](O)[C@H]3[C@@]4(C)CC[C@@H](OC(=O)CCCN)[C@@H](C)[C@@H]4CC[C@@]32C)/C1=C(\CCC=C(C)C)C(=O)OCc1ccccc1 | 10 | 101 | 9 | 23 | 98 | 90 | 13 | 6 |  |  |
| CC(=O)O[C@H]1C[C@@]2(C)[C@@H](C[C@@H](O)[C@H]3[C@@]4(C)CC[C@@H](OC(=O)c5ccccc5C(=O)O)[C@@H](C)[C@@H]4CC[C@@]32C)/C1=C(\CCC=C(C)C)C(=O)OCc1ccccc1 | 81 | 89 | 85 | 68 | 78 | 78 | 81 | 76 | 32 (≈ 42.4 µM) | 20.6 (≈ 27.3 µM) |
| CC(=O)O[C@H]1C[C@@]2(C)[C@@H](C[C@@H](O)[C@H]3[C@@]4(C)CC[C@@H](OC(=O)CCCCCCCN)[C@@H](C)[C@@H]4CC[C@@]32C)/C1=C(\CCC=C(C)C)C(=O)OCc1ccccc1 | 116 | 99 | 10 | 19 | 83 | 16 | 11 | 4 |  |  |
| CC(=O)O[C@H]1C[C@@]2(C)[C@@H](C[C@@H](O)[C@H]3[C@@]4(C)CC[C@@H](OC(=O)CCCCCCCCCCN)[C@@H](C)[C@@H]4CC[C@@]32C)/C1=C(\CCC=C(C)C)C(=O)OCc1ccccc1 | 49 | 100 | 10 | 19 | 93 | 96 | 9 | 5 |  |  |
| CC(=O)O[C@H]1C[C@@]2(C)[C@@H](C[C@@H](O)[C@H]3[C@@]4(C)CC[C@@H](OC(=O)c5ccccc5C(=O)n5ccnc5)[C@@H](C)[C@@H]4CC[C@@]32C)/C1=C(\CCC=C(C)C)C(=O)OCc1ccccc1 | 85 | 84 | 77 | 63 | 81 | 103 | 69 | 92 |  |  |

Source: ChEMBL document CHEMBL4325897, “Discovery, synthesis of novel fusidic acid derivatives possessed amino-terminal groups at the 3-hydroxyl position with anticancer activity” (Eur J Med Chem, 2019)
